Screening results deposited in PubChem by Broad Institute.
AF4-AF9 inh: MLL-AF4/AF9 protein interaction inhibition; 350,000 compounds, 0.47% hits; AlphaScreen, biotin-AF4 peptide binding to FLAG-AF9; P42568; inhibition, % at 10 µM;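 active = every replicate reaching a set inhibition limit, whatever the replicate mean, cut at about 25% in these data; inconclusive = mean inhibition reaches that limit but some replicates miss it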
Target sequence (P42568 whole entry, looked up): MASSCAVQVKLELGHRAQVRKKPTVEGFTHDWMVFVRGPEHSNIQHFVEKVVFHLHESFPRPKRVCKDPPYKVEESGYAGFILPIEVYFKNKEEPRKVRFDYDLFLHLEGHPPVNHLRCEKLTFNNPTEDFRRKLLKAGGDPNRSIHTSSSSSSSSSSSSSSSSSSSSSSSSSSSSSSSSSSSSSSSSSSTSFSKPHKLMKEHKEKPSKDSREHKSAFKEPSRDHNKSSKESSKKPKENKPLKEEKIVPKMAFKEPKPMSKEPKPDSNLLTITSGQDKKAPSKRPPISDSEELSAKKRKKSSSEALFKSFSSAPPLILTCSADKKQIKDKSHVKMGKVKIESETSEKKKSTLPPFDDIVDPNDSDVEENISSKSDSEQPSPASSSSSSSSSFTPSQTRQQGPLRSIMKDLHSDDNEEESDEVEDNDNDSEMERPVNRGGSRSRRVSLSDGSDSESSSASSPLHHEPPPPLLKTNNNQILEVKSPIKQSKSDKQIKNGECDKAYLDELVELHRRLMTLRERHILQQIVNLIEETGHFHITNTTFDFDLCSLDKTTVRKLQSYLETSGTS
S100A4 MyoIIA: blocks human S100A4 binding to myosin IIA peptide. S100A4/TAMRA-MyoIIA peptide fluorescence polarization. inhibition, % at 10.7 µM. 360,000 compounds, 0.14% hits;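 active = mean inhibition of at least 70% across replicates, with every replicate also reaching that level; inconclusive = mean inhibition reaches 70% but some replicates fall short; inactive = mean inhibition below 70%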
Target sequence (P26447 whole entry, looked up): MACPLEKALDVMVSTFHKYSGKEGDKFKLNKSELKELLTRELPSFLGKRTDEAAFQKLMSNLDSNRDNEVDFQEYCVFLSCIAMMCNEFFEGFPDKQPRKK
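Material: S100A4 monomer protein / Buffer or medium: 50 mM HEPES pH 7.2, 10 mM CaCl2, 100 mM KCl / Times: 5 min incubation before reading / Benchmarks: neutral control DMSO, positive control TFP / Reagent: labelled myosin peptide probe, 5 nM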
Rtt109 Vps75: C. albicans Rtt109 histone acetyltransferase inhibition; Q5AAJ8; purified Rtt109/Vps75, ThioGlo CoA-SH fluorescence, 4 h; inhibition, % at 34.9 µM; 330,000 compounds, 0.16% hits;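 active = inhibition of at least 50% in every replicate; inconclusive = best replicate reaches 50% inhibition but some replicates fall short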
miR-122 sensor: miR-122 inhibition in Huh7 cells | 340,000 compounds, 0.3% hits | activation (reporter increase), % at 12.5 µM | Huh7 miR-122 Renilla luciferase sensor, 48 h; neutral wells = 0, positive control = 100;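 active = mean replicate activation score at least 90 and every replicate individually at or above 90; inconclusive = only one of the two criteria met; inactive = neither criterion met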;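 note: higher luciferase means less miR-122 activity so hits act as miR-122 inhibitors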
ERAP1 inh: blocks human ERAP1 aminopeptidase activity; Q9NZ08; recombinant ERAP1, Leu-AMC fluorescence, 60 min; inhibition, % at 10.7 µM; 340,000 compounds, 0.15% hits;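 active = mean replicate inhibition of at least 30%, or all replicates individually reaching that 30% level; inactive = mean below 30% and not every replicate reaching it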
Large screens that a line does not name were inactive; [ ] = dose if it differs, or a comment. A selection: hits, their analogues and other compounds. The true share with any hit is near 0.86%.

C[C@H](CO)N1C[C@H](C)[C@@H](CN(C)C(=O)Nc2ccc(F)cc2)Oc2c(NS(=O)(=O)c3ccccc3)cccc2C1=O	miR-122 sensor 128[16.7 µM] (no result: Rtt109 Vps75)
Cc1c(Cl)ccc(S(=O)(=O)NCCCn2ccnc2)c1Cl	none
O=C(/C=C/c1cccs1)Nc1ccc(N2CCOCC2)c(S(=O)(=O)Nc2ccccc2Cl)c1	none (no result: AF4-AF9 inh, S100A4 MyoIIA, ERAP1 inh)
CCOC(=O)c1cc2c(=O)n3ccccc3nc2n(Cc2ccco2)c1=NC(=O)c1ccccc1OC	ERAP1 inh 36.1
COc1cc(/C=C2\SC(=S)N(C(Cc3ccccc3)C(=O)O)C2=O)ccc1O (stereo unspecified)	none (no result: miR-122 sensor)
C[C@@H]1CN([C@@H](C)CO)C(=O)c2cccc(N(C)C)c2O[C@@H]1CN(C)C(=O)Nc1cccc2ccccc12	S100A4 MyoIIA 81 (no result: Rtt109 Vps75)
COc1ccc(-c2nn(Cc3ccccc3)cc2C(=O)N2CCN(c3ncccn3)CC2)cc1	none
O=C(CCCOc1ccccc1)N1CCN(S(=O)(=O)c2ccc(Cl)cc2)CC1	none
CCOc1ccc(OCCCC(=O)N2CCN(S(=O)(=O)c3ccc(Cl)cc3)CC2)cc1	ERAP1 inh 32 (no result: miR-122 sensor)
COc1cccc2sc(N(CCCN(C)C)C(=O)c3sc4ccccc4c3Cl)nc12	AF4-AF9 inh 28
COC(=O)C[C@H]1CC[C@@H](NS(=O)(=O)c2ccccc2F)[C@@H](CO)O1	none (no result: Rtt109 Vps75, miR-122 sensor)
COc1ccccc1NS(=O)(=O)c1cc(NC(=O)/C=C/c2cccs2)ccc1N1CCOCC1	miR-122 sensor 257.9
C[C@H](CO)N1C[C@H](C)[C@H](CN(C)Cc2ccc(Oc3ccccc3)cc2)Oc2ccc(N(C)C)cc2C1=O	AF4-AF9 inh 52 (no result: Rtt109 Vps75)
COc1ccc(S(=O)(=O)N2c3cc(C)ccc3OCC2C(C)(C)C)cc1 (stereo unspecified)	miR-122 sensor 151.4 (no result: AF4-AF9 inh, S100A4 MyoIIA, ERAP1 inh)
Cc1ccccc1/C=C/C(=O)NCC(=O)N1CCC(N(C)C2CCCCC2C)CC1 (stereo unspecified)	Rtt109 Vps75 60 (no result: miR-122 sensor)
CCN(Cc1ccccc1)c1cc2c(c3c1ccn3C)C1CCC2C1 (stereo unspecified)	AF4-AF9 inh 25 (no result: Rtt109 Vps75)
CCCC#Cc1cnc2c(c1)C(=O)N([C@@H](C)CO)C[C@@H](C)[C@H](CN(C)C(=O)Nc1ccccc1OC)O2	none (no result: Rtt109 Vps75)
CCOC(=O)C/C(=N\Nc1ncnc2ccccc12)c1ccccc1	none (no result: miR-122 sensor)
CCNc1nc(N)nc(Oc2ccc(OCc3ccccc3)nn2)n1	none
COc1ccc2c3c([nH]c2c1)[C@@H](CO)N(Cc1ccccc1)CC31CN(C)C1	ERAP1 inh 71.0 (no result: Rtt109 Vps75, miR-122 sensor)
O=C1CC(=O)N(Cc2ccco2)C(=S)N1	Rtt109 Vps75 75.6 (no result: AF4-AF9 inh, S100A4 MyoIIA, ERAP1 inh)
CCN1CCN(C(=O)c2ccc3c(c2)N(Cc2ccccc2)C(=O)c2ccccc2S3=O)CC1 (stereo unspecified)	AF4-AF9 inh 49.5
CCOC(=O)CSc1nnc(-c2cc(OC)c(OC)c(OC)c2)o1	none (no result: miR-122 sensor)
COc1ccc2c3c(n(C)c2c1)[C@@H](CO)N(C(=O)CN1CCOCC1)CC31CN(C(=O)C2CC2)C1	none (no result: S100A4 MyoIIA, Rtt109 Vps75, miR-122 sensor, ERAP1 inh)
COc1cc2c(cc1OC)C[N+](C)(C)CC2	ERAP1 inh 64.5
COc1cc(/C=N/NS(=O)(=O)c2ccc(C)c([N+](=O)[O-])c2)cc([N+](=O)[O-])c1O	none
CC(=O)Nc1ccc(NC(=O)c2nc(S(=O)(=O)Cc3ccccc3)ncc2Cl)cc1	Rtt109 Vps75 113.3
COc1ccc(C(=O)N/N=C/c2sc(N3CCOCC3)nc2-c2ccccc2)cc1OC	AF4-AF9 inh 26.9
CN1C(=O)c2cccc3c(S(=O)(=O)NCc4ccco4)ccc1c23	none (no result: AF4-AF9 inh, S100A4 MyoIIA, ERAP1 inh)
Cc1ccc(NC(=O)OCc2cc(-c3ccccc3)on2)cc1	Rtt109 Vps75 55.8 (no result: miR-122 sensor)
CN1CCN(C(=S)c2cn(Cc3cccc(F)c3)c3ccccc23)CC1	none (no result: Rtt109 Vps75, miR-122 sensor)
CCCN1C[C@@H](C)[C@@H](OC)CN(C)C(=O)c2cc(NC(=O)Nc3ccccc3F)ccc2OC[C@@H]1C	none (no result: Rtt109 Vps75, miR-122 sensor, ERAP1 inh)
O=C(NCc1ccc2c(c1)OCO2)c1ccc(CS(=O)Cc2cccc(Cl)c2)o1 (stereo unspecified)	Rtt109 Vps75 52
O=C(NCCOc1ccccc1)C1CCN(C(=O)Nc2ccccc2)CC1	none (no result: Rtt109 Vps75)
COc1ccc(N2C(=O)C3CC(C)=C(C)CC3C2=O)c(OC)c1 (stereo unspecified)	none (no result: AF4-AF9 inh, S100A4 MyoIIA, ERAP1 inh)
COC(=O)c1ccc(COc2ccccc2/C=C(\C#N)C(=O)Nc2c(C)cc(C)cc2C)cc1	none
O=C(NCc1ccccc1F)[C@H]1[C@H](CO)[C@H]2Cn3c(cccc3=O)[C@H]2N1CC1CCCC1	none (no result: Rtt109 Vps75)
COc1ccccc1NS(=O)(=O)c1cc(NC(=O)c2ccc(NC(C)=O)cc2)ccc1N1CCOCC1	none (no result: miR-122 sensor)
O=C(NCc1ccccc1)c1nc(S(=O)(=O)Cc2ccccc2)ncc1Cl	Rtt109 Vps75 inconclusive
COc1ccc(S(=O)(=O)N(C)C[C@@H]2Oc3ccc(NS(C)(=O)=O)cc3C(=O)N([C@H](C)CO)C[C@@H]2C)cc1	none (no result: Rtt109 Vps75)
CCOc1ccc(C(C(=O)NCC2CCCO2)N(C(=O)c2snc(C(N)=O)c2N)c2ccc3c(c2)OCCO3)cc1 (stereo unspecified)	AF4-AF9 inh 27 (no result: miR-122 sensor)
CCOC(=O)c1c(C)oc2c1c(C=NCCO)c(O)c1ccccc12	Rtt109 Vps75 53 (no result: miR-122 sensor)
CCOc1ccc(CCNC(=O)COC(=O)Cn2cnc3c2c(=O)n(C)c(=O)n3C)cc1OCC	ERAP1 inh 47.8
O=C(NCCCN1CCCC1=O)c1ccc(OC(F)(F)F)cc1	Rtt109 Vps75 60.6 (no result: miR-122 sensor)
COc1ccc(C2=CC(=O)C=CC2=O)cc1	Rtt109 Vps75 104 (no result: AF4-AF9 inh, miR-122 sensor, ERAP1 inh)
COc1ccc(C(=O)NN=C2CCCC2)cc1	none
CN(C)c1cc[n+](CC(=O)Nc2ccc(OC(F)F)cc2)cc1	ERAP1 inh 106.8
CC(C)c1nnc(NC(=O)Cc2cccs2)s1	none
Cc1cc(OCc2ccc(C(=O)NN=C3CCCC3)cc2)ccc1Cl	Rtt109 Vps75 55.7 (no result: miR-122 sensor)
Cc1cc(C(=O)Nc2cccc3c2O[C@H](CN(C)S(=O)(=O)c2ccc(F)cc2)[C@H](C)CN([C@@H](C)CO)C3=O)n(C)n1	none (no result: Rtt109 Vps75)
COc1ccc(S(=O)(=O)NCC2CCCN(Cc3cccc(C(C)=O)c3)C2)cc1 (stereo unspecified)	S100A4 MyoIIA 87
O=C(C[C@@H]1CC[C@@H](NC(=O)Nc2ccccc2F)[C@@H](CO)O1)NCc1ccc(F)cc1	none (no result: Rtt109 Vps75, miR-122 sensor)
COc1ccc(C2=CC(=O)C[C@H](c3ccc(OC)cc3)C2)cc1	none
COc1ccccc1NS(=O)(=O)c1cc(NC(=S)NCCN2CCOCC2)ccc1N1CCOCC1	miR-122 sensor 217.0
C(#Cc1ccccc1)C[N+]1(CC#Cc2ccccc2)CCCC1	none
CCC(=O)N[C@H]1CC[C@H](CCNC(=O)Nc2ccc(F)cc2)O[C@H]1CO	none (no result: Rtt109 Vps75, miR-122 sensor)
